Source: ChEMBL document CHEMBL1151459, “Bile and unsaturated fatty acids inhibit the binding of cholera toxin and Escherichia coli heat-labile enterotoxin to GM1 receptor” (Antimicrob Agents Chemother, 2008)
Calls of active or inactive are those of the source. The rule behind the calls is not given here.

Columns and labels:
Vibrio cholerae [1] = assay: Blockade of anti-CT antibody binding site of Vibrio cholerae cholera toxin preincubated for 15 mins before addition of anti-CT immunoglobulin G by immunoprecipitation-based SDS-PAGE
Vibrio cholerae [2] = assay: Binding affinity to Vibrio cholerae cholera toxin assessed as inhibition of cholera toxin binding to ganglioside GM1 receptor relative to ganglioside GM1 receptor antagonist […]
Vibrio cholerae [3] = assay: Binding affinity to Vibrio cholerae cholera toxin assessed as decrease in fluorescence intensity by fluorescence emission spectroscopy
Oryctolagus cuniculus [4] = organism: Oryctolagus cuniculus; assay: Inhibition of intestinal fluid accumulation in rabbit ligated ileal loop model at 21 mM injected in presence of heat labile enterotoxin after 16 hrs; format: functional; settings: Ileum
Summary of the method: (§1)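 Rabbits were starved overnight with free access to water, then anesthetized. The ileum was tied into consecutive 7-cm loops proximal to the mesoappendix. LT-containing cell lysate (750 μl) was injected alone or with sodium linolate. After 16 h the fluid in each loop was collected and expressed as ml per cm loop length. Results are means ± SD of three independent experiments.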

Oryctolagus cuniculus [5] = organism: Oryctolagus cuniculus; assay: Inhibition of intestinal fluid accumulation in rabbit ligated ileal loop model injected in presence of cholera toxin after 16 hrs; format: functional; settings: Ileum
Oryctolagus cuniculus [6] = organism: Oryctolagus cuniculus; assay: Inhibition of intestinal fluid accumulation in rabbit ligated ileal loop model at 3.3 mM injected in presence of cholera toxin after 16 hrs; format: functional; settings: Ileum
Escherichia coli = assay: Binding affinity to enterotoxigenic Escherichia coli 12566 heat-labile enterotoxin assessed as inhibition of heat-labile enterotoxin binding to ganglioside GM1 receptor
Summary of the method: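 A clarified sonicated PBS lysate of E. coli 12566 containing LT (90 μl) was incubated with or without ligand in 100 μl for 15 min at room temperature. Samples were serially diluted onto immobilized GM1 and detected by ELISA with polyclonal rabbit anti-CT serum as primary antibody.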

Vibrio cholerae [7] = assay: Binding affinity to Vibrio cholerae cholera toxin assessed as apparent isoelectric point at 100 mM by isoelectric focusing analysis (isoelectric point Rvb=6.8)
[8] = Binding affinity to Vibrio cholerae cholera toxin assessed as quenching of intrinsic fluorescence by two-state binding model assay
[9] = Binding affinity to Vibrio cholerae cholera toxin assessed as inhibition of cholera toxin binding to ganglioside GM1 receptor treated 15 mins before receptor addition by ELISA
[10] = Inhibition of intestinal fluid accumulation in rabbit ligated ileal loop model assessed as fluid level at 10.5 mM injected in presence of heat labile enterotoxin after 16 hrs (RVb=5.5 +/- 1 ml); format: functional, Oryctolagus cuniculus, Ileum; summary of the method: as §1
[11] = Inhibition of intestinal fluid accumulation in rabbit ligated ileal loop model assessed as fluid level at 1.65 mM injected in presence of cholera toxin after 16 hrs (RVb=1.6 +/- 0.2 ml/cm); format: functional, Oryctolagus cuniculus, Ileum

| SMILES | inhibition (Escherichia coli) | Kd [8] | IC50 [9] | other results |
| --- | --- | --- | --- | --- |
| CCCCC/C=C\C/C=C\CCCCCCCC(=O)O | Active | – | – | Activity (Vibrio cholerae [1]): inactive; Ratio (Vibrio cholerae [2]): 200; Activity (Vibrio cholerae [3]): Active; Activity (Oryctolagus cuniculus [4]): Active; Activity (Oryctolagus cuniculus [5]): Dose-dependent effect; inhibition (Oryctolagus cuniculus [6]): Active; Activity (Vibrio cholerae [7]): Active |
| CCCCC/C=C\C/C=C\C/C=C\C/C=C\CCCC(=O)O [ARACHIDONIC ACID] | Active | 180 µM | 380 µM | – |
| CCCCC/C=C\C/C=C\CCCCCCCC(=O)O [LINOLEIC ACID] | – | – | 410 µM | – |
| CCCCCCCC/C=C\CCCCCCCC(=O)O [OLEIC ACID] | Active | 160 µM | 410 µM | – |
| CCCCCCCCCCCCCCCC(=O)O [PALMITIC ACID] | – | – | 5800 µM | – |
| CCCCC/C=C\C/C=C\CCCCCCCC(=O)[O-].[Na+] [SODIUM LINOLATE] | – | 130 µM | – | Activity [10]: 1 mL; Activity [11]: 0.76 mL/cm |
| CCCCCCCCCCCCCCCCCC(=O)O [STEARIC ACID] | – | – | 5270 µM | – |
